Measured values published in ChEMBL document CHEMBL3244101, “2-, 3-, and 4-(alpha, alpha, beta, beta-tetrafluorophenethyl)benzylamines. A new class of antiarrhythmic agents” (J Med Chem, 1977).
Calls of active or inactive are those of the source. No cut-off for these calls is given here.

Key:
[1] = tested on: Canis familiaris; assay: Antiarrhythmic activity in anesthetized acute myocardial infarction dog model assessed as normal ECG complexes at 0.5 mg/kg, iv administered 10 mins prior to infarction measured during 1-hr postinfarction period (reference value: 19%); assay type: functional, Canis lupus familiaris, Heart
Summary of the method: (§1)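 Sclerosing agent (tetrafluorohexachlorobutane) injected into the anterior descending coronary artery to produce a multifocal ventricular arrhythmia. Single iv dose 10 min before infarction. Segmented ECG tracings over the 1 h after infarction were scored as the percentage of complexes of sinus origin (normal). Saline controls were run alongside.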

[2] = tested on: Canis familiaris; assay: Antiarrhythmic activity in iv dosed anesthetized acute myocardial infarction dog model assessed as protection against ventricular arrhythmia development administered 10 mins prior to infarction measured during 1-hr postinfarction period; assay type: functional, Canis lupus familiaris, Heart; summary of the method: as §1
[3] = tested on: Canis familiaris; assay: Antiarrhythmic activity in anesthetized acute myocardial infarction dog model assessed as normal ECG complexes at 0.25 mg/kg, iv administered 10 mins prior to infarction measured during 1-hr postinfarction period (reference value: 19%); assay type: functional, Canis lupus familiaris, Heart; summary of the method: as §1
[4] = tested on: Canis familiaris; assay: Antiarrhythmic activity in anesthetized acute myocardial infarction dog model assessed as normal ECG complexes at 2.5 mg/kg, iv administered 10 mins prior to infarction measured during 1-hr postinfarction period (reference value: 19%); assay type: functional, Canis lupus familiaris, Heart; summary of the method: as §1
[5] = tested on: Canis familiaris; assay: Antiarrhythmic activity in anesthetized acute myocardial infarction dog model assessed as normal ECG complexes at 10 mg/kg, po administered 120 mins prior to infarction measured post-infarction; assay type: functional, Canis lupus familiaris, Heart
Summary of the method: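 Oral dosing 120 min before infarction in the same intracoronary tetrafluorohexachlorobutane arrhythmia model. Protection was read from ECG complexes after infarction, as the percentage that were normal.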

[6] = tested on: Canis familiaris; assay: Antiarrhythmic activity in anesthetized acute myocardial infarction dog model assessed as normal ECG complexes at 1.25 mg/kg, iv administered 10 mins prior to infarction measured during 1-hr postinfarction period (reference value: 19%); assay type: functional, Canis lupus familiaris, Heart; summary of the method: as §1
[7] = tested on: Canis familiaris; assay: Antiarrhythmic activity in anesthetized acute myocardial infarction dog model assessed as normal ECG complexes at 0.06 mg/kg, iv administered 10 mins prior to infarction measured during 1-hr postinfarction period (reference value: 19%); assay type: functional, Canis lupus familiaris, Heart; summary of the method: as §1
[8] = tested on: Canis familiaris; assay: Effect on cardiac conduction in anesthetized acute myocardial infarction dog model assessed as increase in QT duration at 0.03 mg/kg/min, iv administered as continuous infusion for 60 mins measured after 10 mins (reference value: 2 ms); assay type: functional, Canis lupus familiaris, Heart
[9] = tested on: Canis familiaris; assay: Effect on cardiac conduction in anesthetized acute myocardial infarction dog model assessed as increase in PR interval at 0.025 mg/kg/min, iv administered as continuous infusion for 60 mins measured after 10 mins (reference value: 0 ms); assay type: functional, Canis lupus familiaris, Heart
[10] = tested on: Canis familiaris; assay: Effect on cardiac conduction in anesthetized acute myocardial infarction dog model assessed as increase in QT duration at 0.06 mg/kg/min, iv administered as continuous infusion for 60 mins measured after 10 mins (reference value: 2 ms); assay type: functional, Canis lupus familiaris, Heart
[11] = tested on: Canis familiaris; assay: Effect on cardiac conduction in anesthetized acute myocardial infarction dog model assessed as increase in QT duration at 0.0125 mg/kg/min, iv administered as continuous infusion for 60 mins measured after 10 mins (reference value: 2 ms); assay type: functional, Canis lupus familiaris, Heart
[12] = tested on: Canis familiaris; assay: Effect on cardiac conduction in anesthetized acute myocardial infarction dog model assessed as increase in PR interval at 0.0125 mg/kg/min, iv administered as continuous infusion for 60 mins measured after 10 mins (reference value: 0 ms); assay type: functional, Canis lupus familiaris, Heart
[13] = tested on: Canis familiaris; assay: Effect on cardiac conduction in anesthetized acute myocardial infarction dog model assessed as increase in PR interval at 0.03 mg/kg/min, iv administered as continuous infusion for 60 mins measured after 10 mins (reference value: 0 ms); assay type: functional, Canis lupus familiaris, Heart
[14] = tested on: Canis familiaris; assay: Effect on cardiac conduction in anesthetized acute myocardial infarction dog model assessed as increase in PR interval at 0.06 mg/kg/min, iv administered as continuous infusion for 60 mins measured after 10 mins (reference value: 0 ms); assay type: functional, Canis lupus familiaris, Heart
[15] = tested on: Canis familiaris; assay: Effect on cardiac conduction in anesthetized acute myocardial infarction dog model assessed as increase in QT duration at 0.025 mg/kg/min, iv administered as continuous infusion for 60 mins measured after 10 mins (reference value: 2 ms); assay type: functional, Canis lupus familiaris, Heart
[16] = tested on: Canis familiaris; assay: Antiarrhythmic activity in anesthetized acute myocardial infarction dog model assessed as normal ECG complexes at 0.07 mg/kg, iv administered 10 mins prior to infarction measured during 1-hr postinfarction period (reference value: 19%); assay type: functional, Canis lupus familiaris, Heart; summary of the method: as §1
[17] = tested on: Canis familiaris; assay: Antiarrhythmic activity in anesthetized acute myocardial infarction dog model assessed as normal ECG complexes at 10 mg/kg, iv administered 10 mins prior to infarction measured during 1-hr postinfarction period (reference value: 19%); assay type: functional, Canis lupus familiaris, Heart; summary of the method: as §1
[18] = tested on: Canis familiaris; assay: Antiarrhythmic activity in anesthetized acute myocardial infarction dog model assessed as normal ECG complexes at 5 mg/kg, iv administered 10 mins prior to infarction measured during 1-hr postinfarction period (reference value: 19%); assay type: functional, Canis lupus familiaris, Heart; summary of the method: as §1
[19] = tested on: Canis familiaris; assay: Effect on cardiac conduction in anesthetized acute myocardial infarction dog model assessed as increase in PR interval at 5 mg/kg, iv administered 10 mins prior to infarction measured after 10 mins (reference value: 0 ms); assay type: functional, Canis lupus familiaris, Heart
[20] = tested on: Canis familiaris; assay: Effect on cardiac conduction in anesthetized acute myocardial infarction dog model assessed as increase in QT duration at 5 mg/kg, iv administered 10 mins prior to infarction measured after 10 mins (reference value: 2 ms); assay type: functional, Canis lupus familiaris, Heart
[21] = tested on: Canis familiaris; assay: Reduction in heart rate in anesthetized acute myocardial infarction dog model at 5 mg/kg, iv administered 10 mins prior to infarction (reference value: 6 bpm); assay type: functional, Canis lupus familiaris
[22] = tested on: Canis familiaris; assay: Reduction in heart rate in anesthetized acute myocardial infarction dog model at 2.5 mg/kg, iv administered 10 mins prior to infarction (reference value: 6 bpm); assay type: functional, Canis lupus familiaris
[23] = tested on: Canis familiaris; assay: Effect on cardiac conduction in anesthetized acute myocardial infarction dog model assessed as increase in QT duration at 2.5 mg/kg, iv administered 10 mins prior to infarction measured after 10 mins (reference value: 2 ms); assay type: functional, Canis lupus familiaris, Heart
[24] = tested on: Canis familiaris; assay: Hypotensive activity in iv dosed anesthetized dog at higher doses; assay type: ADME, organism-based, Canis lupus familiaris; conditions: in vivo
[25] = tested on: Canis familiaris; assay: Myocardial depressant activity in iv dosed anesthetized dog at higher doses; assay type: ADME, organism-based, Canis lupus familiaris, Myocardium; conditions: in vivo
[26] = tested on: Canis familiaris; assay: Effect on cardiac conduction in anesthetized acute myocardial infarction dog model assessed as increase in PR interval at 2.5 mg/kg, iv administered 10 mins prior to infarction measured after 10 mins (reference value: 0 ms); assay type: functional, Canis lupus familiaris, Heart
[27] = tested on: Canis familiaris; assay: Effect on cardiac conduction in anesthetized acute myocardial infarction dog model assessed as increase in QT duration at 10 mg/kg, iv administered 10 mins prior to infarction measured after 10 mins (reference value: 2 ms); assay type: functional, Canis lupus familiaris, Heart
[28] = tested on: Canis familiaris; assay: Reduction in heart rate in anesthetized acute myocardial infarction dog model at 10 mg/kg, iv administered 10 mins prior to infarction (reference value: 6 bpm); assay type: functional, Canis lupus familiaris
[29] = tested on: Canis familiaris; assay: Effect on cardiac conduction in anesthetized acute myocardial infarction dog model assessed as increase in PR interval at 10 mg/kg, iv administered 10 mins prior to infarction measured after 10 mins (reference value: 0 ms); assay type: functional, Canis lupus familiaris, Heart
[30] = Canis lupus familiaris, Heart, iv, read-out: ED75

Row | SMILES | Activity [3] [%] | Activity [4] [%] | Activity [6] [%] | Activity [1] [%] | ED75 [2, 30] [mg/kg] | other results
1 | CNC(C)c1ccccc1C(F)(F)C(F)(F)c1ccccc1.O=C(O)C(O)C(O)C(=O)O (single isomer, unassigned; (-)) | 44 | – | – | – | – | Activity ([1]; 0.5 mg/kg): 84%; ED75 [2]: 0.48 mg/kg
2 | CC(C)(N)c1ccc(C(F)(F)C(F)(F)c2ccccc2)cc1.Cl | 50 | 98 | 89 | 75 | 0.6 | Activity [5]: >=80%; Activity [7]: 35%
3 | CC(C)(N)c1cccc(C(F)(F)C(F)(F)c2ccccc2)c1.Cl | – | 80 | 45 | – | 2.7 | –
4 | CN(C)C(C)(C)c1ccc(C(F)(F)C(F)(F)c2ccccc2)cc1.Cl | – | 83 | 53 | – | 2.1 | –
5 | CNC(C)(C)c1ccc(C(F)(F)C(F)(F)c2ccc(C)cc2)cc1.Cl | – | 67 | – | – | – | –
6 | CCN(CC)CC(=O)Nc1c(C)cccc1C [LIDOCAINE] | – | – | – | – | – | Time [8]: 0 ms; Time [9]: 2 ms; Time [10]: 0 ms; Time [11]: 0 ms; Time [12]: 0 ms; Time [13]: 0 ms; Time [14]: 0 ms; Time [15]: 0 ms
7 | Cl.NCc1ccccc1C(F)(F)C(F)(F)c1ccccc1 | 81 | 98 | 91 | 86 | 0.2 | Activity [5]: >=80%; Activity [16]: 58%
8 | Cl.Nc1ccccc1C(F)(F)C(F)(F)c1ccccc1 | – | 10 | – | – | – | Activity [17]: 26%; ED75 ([2]; Canis lupus familiaris, Heart): inactive
9 | Br.FC(F)(c1ccccc1)C(F)(F)c1cccc(CNCc2ccccc2)c1CNCc1ccccc1 | – | 99 | 98 | 65 | 0.64 | –
10 | CN(C)Cc1ccccc1C(F)(F)C(F)(F)c1ccccc1.Cl | – | 61 | – | – | 4.8 | Activity [18]: 75%
11 | Br.FC(F)(c1ccccc1)C(F)(F)c1cccc2c1CNC2 | – | 51 | – | – | 7 | Activity [18]: 71%
12 | Cl.NCc1ccc(C(F)(F)C(F)(F)c2ccccc2)cc1 | – | 37 | – | – | – | –
13 | NCc1ccccc1C(F)(F)C(F)(F)c1ccc(F)cc1 | 20 | 74 | 52 | – | 3 | –
14 | Cl.NCc1ccccc1C(F)(F)C(F)(F)C(F)(F)c1ccccc1 | 24 | 83 | 68 | – | 1.8 | –
15 | Cl.NCCc1ccccc1C(F)(F)C(F)(F)c1ccccc1 | – | 88 | – | 27 | 2 | –
16 | Br.CNCc1cccc(C(F)(F)C(F)(F)c2ccccc2)c1CNC | 30 | 92 | 65 | 61 | 1.3 | –
17 | O=C1NC(=O)C(c2ccccc2)(c2ccccc2)N1 [PHENYTOIN] | – | 17 | – | – | – | Time [19]: 8 ms; Time [20]: 3 ms; Activity [21]: 13 bpm; Activity [18]: 40%; Activity [22]: 11 bpm; Time [23]: 5 ms; Activity [24]: Toxic; Activity [25]: Toxic; Time [26]: 10 ms
18 | NCc1cc(F)ccc1C(F)(F)C(F)(F)c1ccccc1 | – | – | – | 48 | 0.5 | –
19 | CC(N)c1ccccc1C(F)(F)C(F)(F)c1ccccc1.O=C(O)/C=C\C(=O)O (stereo unspecified) | – | 87 | 82 | 43 | 1.3 | –
20 | CNC(C)c1ccccc1C(F)(F)C(F)(F)c1ccccc1.O=C(O)C(O)C(O)C(=O)O (single isomer, unassigned; (+)) | – | – | 72 | – | – | Activity ([1]; 0.5 mg/kg): 26%; ED75 [2]: 2 mg/kg
21 | Cc1c(CN)cccc1C(F)(F)C(F)(F)c1ccccc1.Cl | – | 49 | – | – | – | –
22 | CC(N)c1ccc(C(F)(F)C(F)(F)c2ccccc2)cc1.Cl (stereo unspecified) | – | 80 | 25 | – | 4 | –
23 | CNC(C)(C)c1ccc(C(F)(F)C(F)(F)c2ccccc2)cc1.Cl | 68 | 99 | 86 | 65 | 0.5 | Activity [5]: >=80%; Activity [7]: 27%
24 | Cc1ccc(C(F)(F)C(F)(F)c2ccc(C(C)(C)N)cc2)cc1.Cl | 52 | 88 | 75 | – | 1.4 | Activity [7]: 15%
25 | CNC(C)c1ccccc1C(F)(F)C(F)(F)c1ccccc1.O=C(O)/C=C\C(=O)O (stereo unspecified) | 35 | 88 | 91 | 59 | 0.88 | –
26 | Cl.FC(F)(c1ccccc1)C(F)(F)c1ccccc1CNCc1ccccc1 | 23 | – | – | 74 | 0.84 | –
27 | CC(O)C(=O)O.NCc1ccccc1C(F)(F)C(F)(F)c1ccccc1CN | – | 71 | 59 | 38 | 2.5 | –
28 | CNCc1ccccc1C(F)(F)C(F)(F)c1ccccc1.Cl | 38 | 93 | – | 73 | 0.84 | –
29 | C=C[C@H]1CN2CC[C@H]1C[C@@H]2[C@@H](O)c1ccnc2ccc(OC)cc12 [QUINIDINE] | – | 25 | – | – | 9.4 | Time [19]: 8 ms; Time [27]: 78 ms; Activity [28]: 31 bpm; Time [20]: 36 ms; Activity [21]: 24 bpm; Activity [18]: 46%; Activity [22]: 21 bpm; Activity [17]: 89%; Time [29]: 15 ms; Time [23]: 33 ms; Time [26]: 0 ms
